According to ChEMBL document CHEMBL1833789, “Inhibition of xc⁻ transporter-mediated cystine uptake by sulfasalazine analogs” (Bioorg Med Chem Lett, 2011):

Target: T1, Cystine/glutamate transporter (Homo sapiens, UniProt Q9UPY5)
T1 sequence (Q9UPY5 whole entry): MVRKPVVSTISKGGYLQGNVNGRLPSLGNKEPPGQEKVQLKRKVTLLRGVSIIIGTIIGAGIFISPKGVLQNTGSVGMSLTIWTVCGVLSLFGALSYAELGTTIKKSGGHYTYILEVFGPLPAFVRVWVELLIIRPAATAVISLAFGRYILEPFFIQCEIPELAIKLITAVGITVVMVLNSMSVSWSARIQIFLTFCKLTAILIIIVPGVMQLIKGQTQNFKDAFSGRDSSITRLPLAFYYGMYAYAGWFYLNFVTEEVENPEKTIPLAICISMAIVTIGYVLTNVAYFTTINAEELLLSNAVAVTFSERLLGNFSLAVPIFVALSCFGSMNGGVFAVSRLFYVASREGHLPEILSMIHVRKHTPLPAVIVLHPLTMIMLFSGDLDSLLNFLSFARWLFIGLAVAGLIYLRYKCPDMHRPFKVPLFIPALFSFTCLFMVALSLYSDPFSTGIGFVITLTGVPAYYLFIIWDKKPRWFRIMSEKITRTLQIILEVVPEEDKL
Assay: Inhibition of xc-cystine-glutamate antiporter-mediated cystine uptake in human U87 cells using L-[14C]cystine as substrate after 15 mins by liquid scintillation counting
Format: cell-based, U-87MG ATCC
How it was run: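 U87 human glioblastoma-astrocytoma cells, seeded at 0.067 × 10^6 per well and grown 6 days to confluency. Washed with pre-warmed sodium-free choline-chloride uptake buffer (HEPES 10 mM, pH 7.4), then given 80 µM L-[14C(U)]-cystine at 37 °C with or without inhibitor at various concentrations. Uptake stopped by three ice-cold washes, cells lysed in 0.1 N NaOH, counts normalized to protein.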

| SMILES | IC50 [µM] |
| --- | --- |
| N[C@@H](C(=O)O)c1ccc(C(=O)O)cc1 | > 1000 |
| COC(=O)c1cc(C#Cc2ccc(S(=O)(=O)Nc3ccccn3)cc2)ccc1O | > 1000 |
| COC(=O)c1cc(/C=C/c2ccc(S(=O)(=O)Nc3ccccn3)cc2)ccc1O | 900 |
| COC(=O)c1cc(CCc2ccc(S(=O)(=O)Nc3ccccn3)cc2)ccc1O | > 1000 |
| O=C(O)c1cccc(CCc2ccc(S(=O)(=O)Nc3ccccn3)cc2)c1 | 920 |
| Nc1ccc(O)c(C(=O)O)c1 [MESALAMINE] | > 1000 |
| Nc1ccc(S(=O)(=O)Nc2ccccn2)cc1 [SULFAPYRIDINE] | > 1000 |

The next compounds have a lower IC50 than those just listed; values first:

| IC50 [µM] | SMILES |
| --- | --- |
| 700 | O=C(O)c1cc(CCc2ccc(S(=O)(=O)Nc3ccccn3)cc2)ccc1O |
| 270 | O=C(O)c1cccc(C#Cc2ccccc2)c1 |
| 200 | O=C(O)c1cc(/N=N/c2ccccc2)ccc1O |
| 150 | O=C(O)c1cc(C#Cc2ccccc2)ccc1O |
| 75 | O=C(O)c1cccc(C#Cc2ccc(S(=O)(=O)Nc3ccccn3)cc2)c1 |
| 70 | O=C(O)c1cc(/C=C/c2ccc(S(=O)(=O)Nc3ccccn3)cc2)ccc1O |
| 70 | Cc1cccnc1NS(=O)(=O)c1ccc(C#Cc2ccc(O)c(C(=O)O)c2)cc1 [SUSALIMOD] |
| 30 | O=C(O)c1cc(C#Cc2ccc(S(=O)(=O)Nc3ccccn3)cc2)ccc1O |
| 30 | O=C(O)c1cc(/N=N/c2ccc(S(=O)(=O)Nc3ccccn3)cc2)ccc1O [SULFASALAZINE] |
| 15 | N[C@H](C(=O)O)c1ccc(C(=O)O)cc1 |
